Laboratory results published in ChEMBL document CHEMBL5303300, “EUbOPEN Chemogenomics Library - Multiplex” (2023).
Several values for one entry are separate records, joined by “and”; a condition that tells them apart may be missing. Identical values can stand only once.

Experiments:
HEK-293T = assay: Multiplex assay against HEK293T; type: toxicity, cell-based; details: human, number of replicates 2
Outline: (§1)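 On a CQ1 microscope at 37°C and 5% CO2, live cells were imaged after compound addition. They had been stained at seeding with Hoechst33342, BioTracker Green Microtubule Cytoskeleton Dye, MitoTracker Red and Annexin V Alexa Fluor 680. CellPathfinder machine-learning gating assigned cells to Hoechst high-intensity objects or normal cells, normal cells to healthy, pyknosed or fragmented nuclei, and pyknosed cells to mitotic or apoptotic. Tubulin, mitochondrial-mass and membrane-permeability phenotypes are per cents of healthy-nucleus cells.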

U2OS = assay: Multiplex assay against U2OS; type: toxicity, cell-based; details: human, number of replicates 2; outline: as §1
[1] = 24 h, 1 µM, compound concentration 1 uM
[2] = 24 h, 10 µM, compound concentration 10 uM
[3] = 48 h, 1 µM, compound concentration 1 uM
[4] = 48 h, 10 µM, compound concentration 10 uM
[5] = 12 h, 1 µM, compound concentration 1 uM
[6] = 12 h, 10 µM, compound concentration 10 uM

CCc1ncnc(N2CCN(C(C)=O)CC2)c1C#Cc1ccc(N)nc1.Cl.Cl
Population Normal (%) (HEK-293T; [1]): 84% and 76%
Population Pyknosed Nuclei (%) (HEK-293T; [1]): 12% and 14%
Population Tubulin-Different-Phenotype (%) (HEK-293T; [1]): 68% and 67%
Total Cell Count (HEK-293T; [1]): 305 and 394
Population Apoptotic (%) (HEK-293T; [2]): 72% and 60%
Population Fragmented Nuclei (%) (HEK-293T; [2]): 3% and 6%
Population Healthy Nuclei (%) (HEK-293T; [2]): 78% and 74%
Population Hoechst High Intensity Objects (%) (HEK-293T; [2]): 14%
Population Membrane Permeable-Phenotype (%) (HEK-293T; [2]): 2% and 1%
Population Mitochondria Different-Phenotype (%) (HEK-293T; [2]): 57% and 64%
Population Mitotic Cells (%) (HEK-293T; [2]): 27% and 39%
Population Normal (%) (HEK-293T; [2]): 85%
Population Pyknosed Nuclei (%) (HEK-293T; [2]): 18%
Population Tubulin-Different-Phenotype (%) (HEK-293T; [2]): 79% and 82%
Total Cell Count (HEK-293T; [2]): 233 and 255
Population Apoptotic (%) (HEK-293T; [3]): 71% and 74%
Population Fragmented Nuclei (%) (HEK-293T; [3]): 14% and 9%
Population Healthy Nuclei (%) (HEK-293T; [3]): 63% and 76%
Population Hoechst High Intensity Objects (%) (HEK-293T; [3]): 20% and 31%
Population Membrane Permeable-Phenotype (%) (HEK-293T; [3]): 1% and 3%
Population Mitochondria Different-Phenotype (%) (HEK-293T; [3]): 37% and 25%
Population Mitotic Cells (%) (HEK-293T; [3]): 28% and 25%
Population Normal (%) (HEK-293T; [3]): 79% and 68%
Population Pyknosed Nuclei (%) (HEK-293T; [3]): 21% and 14%
Population Tubulin-Different-Phenotype (%) (HEK-293T; [3]): 72% and 67%
Total Cell Count (HEK-293T; [3]): 307 and 445
Population Apoptotic (%) (HEK-293T; [4]): 65% and 57%
Population Fragmented Nuclei (%) (HEK-293T; [4]): 7%
Population Healthy Nuclei (%) (HEK-293T; [4]): 72% and 73%
Population Hoechst High Intensity Objects (%) (HEK-293T; [4]): 23% and 14%
Population Membrane Permeable-Phenotype (%) (HEK-293T; [4]): 0%
Population Mitochondria Different-Phenotype (%) (HEK-293T; [4]): 46% and 63%
Population Mitotic Cells (%) (HEK-293T; [4]): 34% and 42%
Population Normal (%) (HEK-293T; [4]): 76% and 85%
Population Pyknosed Nuclei (%) (HEK-293T; [4]): 20% and 19%
Population Tubulin-Different-Phenotype (%) (HEK-293T; [4]): 80% and 73%
Total Cell Count (HEK-293T; [4]): 260 and 244
Population Apoptotic (%) (U2OS; [5]): 100% and 70%
Population Fragmented Nuclei (%) (U2OS; [5]): 19% and 10%
Population Healthy Nuclei (%) (U2OS; [5]): 69% and 80%
Population Hoechst High Intensity Objects (%) (U2OS; [5]): 0%
Population Membrane Permeable-Phenotype (%) (U2OS; [5]): 0%
Population Mitochondria Different-Phenotype (%) (U2OS; [5]): 0%
Population Normal (%) (U2OS; [5]): 100%
Population Pyknosed Nuclei (%) (U2OS; [5]): 11% and 9%
Population Tubulin-Different-Phenotype (%) (U2OS; [5]): 55% and 90%
Population Apoptotic (%) (U2OS; [6]): 50% and 55%
Population Fragmented Nuclei (%) (U2OS; [6]): 18% and 10%
Population Healthy Nuclei (%) (U2OS; [6]): 72%
Population Hoechst High Intensity Objects (%) (U2OS; [6]): 0%
Population Membrane Permeable-Phenotype (%) (U2OS; [6]): 4% and 3%
Population Mitochondria Different-Phenotype (%) (U2OS; [6]): 2% and 4%
Population Mitotic Cells (%) (U2OS; [6]): 50% and 44%
Population Normal (%) (U2OS; [6]): 100% and 99%
Population Pyknosed Nuclei (%) (U2OS; [6]): 9% and 17%
Population Tubulin-Different-Phenotype (%) (U2OS; [6]): 87% and 58%
Population Apoptotic (%) (U2OS; [1]): 55% and 56%
Population Fragmented Nuclei (%) (U2OS; [1]): 9% and 7%
Population Healthy Nuclei (%) (U2OS; [1]): 75% and 82%
Population Hoechst High Intensity Objects (%) (U2OS; [1]): 0%
Population Membrane Permeable-Phenotype (%) (U2OS; [1]): 2% and 0%
Population Mitochondria Different-Phenotype (%) (U2OS; [1]): 2% and 0%
Population Mitotic Cells (%) (U2OS; [1]): 44% and 43%
Population Normal (%) (U2OS; [1]): 100% and 99%
Population Pyknosed Nuclei (%) (U2OS; [1]): 14% and 10%
Population Tubulin-Different-Phenotype (%) (U2OS; [1]): 72% and 90%
Population Apoptotic (%) (U2OS; [2]): 40% and 73%
Population Fragmented Nuclei (%) (U2OS; [2]): 16% and 12%
Population Healthy Nuclei (%) (U2OS; [2]): 67% and 71%
Population Hoechst High Intensity Objects (%) (U2OS; [2]): 0%
Population Membrane Permeable-Phenotype (%) (U2OS; [2]): 4% and 2%
Population Mitochondria Different-Phenotype (%) (U2OS; [2]): 2% and 5%
Population Mitotic Cells (%) (U2OS; [2]): 60% and 26%
Population Normal (%) (U2OS; [2]): 100% and 99%
Population Pyknosed Nuclei (%) (U2OS; [2]): 16%
Population Tubulin-Different-Phenotype (%) (U2OS; [2]): 88% and 60%
Population Apoptotic (%) (U2OS; [3]): 77% and 69%
Population Healthy Nuclei (%) (U2OS; [3]): 72% and 82%
Population Hoechst High Intensity Objects (%) (U2OS; [3]): 0%
Population Membrane Permeable-Phenotype (%) (U2OS; [3]): 0% and 2%
Population Mitochondria Different-Phenotype (%) (U2OS; [3]): 0%
Population Mitotic Cells (%) (U2OS; [3]): 22% and 30%
Population Normal (%) (U2OS; [3]): 100%
Population Pyknosed Nuclei (%) (U2OS; [3]): 12% and 13%
Population Tubulin-Different-Phenotype (%) (U2OS; [3]): 75% and 93%
Population Apoptotic (%) (U2OS; [4]): 70% and 84%
Population Fragmented Nuclei (%) (U2OS; [4]): 16% and 6%
Population Healthy Nuclei (%) (U2OS; [4]): 32% and 66%
Population Hoechst High Intensity Objects (%) (U2OS; [4]): 0%
Population Membrane Permeable-Phenotype (%) (U2OS; [4]): 5% and 4%
Population Mitochondria Different-Phenotype (%) (U2OS; [4]): 5% and 8%
Population Mitotic Cells (%) (U2OS; [4]): 30% and 15%
Population Normal (%) (U2OS; [4]): 100%
Population Pyknosed Nuclei (%) (U2OS; [4]): 50% and 27%
Population Tubulin-Different-Phenotype (%) (U2OS; [4]): 89% and 72%
